According to ChEMBL document CHEMBL4765452, “Discovery of (E)-N-(4-methyl-5-(3-(2-(pyridin-2-yl)vinyl)-1H-indazol-6-yl)thiazol-2-yl)-2-(4-methylpiperazin-1-yl)acetamide (IHMT-TRK-284) as a novel orally available type II TRK kinase inhibitor capable of overcoming multiple resistant mutants” (Eur J Med Chem, 2020):
The source made the active and inactive calls. The calls are words filed in the database; no cut-off is given here.

Legend:
[1] = Antiproliferative activity in mouse BAF3 cells assessed as growth inhibition after 72 hrs by CCK8 assay; format: cell-based
Procedure, shortened: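 TEL- or LMNA-fusion isogenic BaF3 lines grown in RPMI 1640 with 10% FBS and 1% penicillin/streptomycin at 37 °C, 5% CO₂; suspension cells collected by spinning at 800 rpm for 4 min before use; growth inhibition scored as GI₅₀.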

[2] = target: Mast/stem cell growth factor receptor Kit (Homo sapiens, UniProt P10721); test: Inhibition of TEL fused KIT (unknown origin) transfected in mouse BAF3 cells assessed as growth inhibition after 72 hrs by CCK8 assay; format: cell-based
Sequence of Mast/stem cell growth factor receptor Kit (P10721 whole entry, the tested form may be a part): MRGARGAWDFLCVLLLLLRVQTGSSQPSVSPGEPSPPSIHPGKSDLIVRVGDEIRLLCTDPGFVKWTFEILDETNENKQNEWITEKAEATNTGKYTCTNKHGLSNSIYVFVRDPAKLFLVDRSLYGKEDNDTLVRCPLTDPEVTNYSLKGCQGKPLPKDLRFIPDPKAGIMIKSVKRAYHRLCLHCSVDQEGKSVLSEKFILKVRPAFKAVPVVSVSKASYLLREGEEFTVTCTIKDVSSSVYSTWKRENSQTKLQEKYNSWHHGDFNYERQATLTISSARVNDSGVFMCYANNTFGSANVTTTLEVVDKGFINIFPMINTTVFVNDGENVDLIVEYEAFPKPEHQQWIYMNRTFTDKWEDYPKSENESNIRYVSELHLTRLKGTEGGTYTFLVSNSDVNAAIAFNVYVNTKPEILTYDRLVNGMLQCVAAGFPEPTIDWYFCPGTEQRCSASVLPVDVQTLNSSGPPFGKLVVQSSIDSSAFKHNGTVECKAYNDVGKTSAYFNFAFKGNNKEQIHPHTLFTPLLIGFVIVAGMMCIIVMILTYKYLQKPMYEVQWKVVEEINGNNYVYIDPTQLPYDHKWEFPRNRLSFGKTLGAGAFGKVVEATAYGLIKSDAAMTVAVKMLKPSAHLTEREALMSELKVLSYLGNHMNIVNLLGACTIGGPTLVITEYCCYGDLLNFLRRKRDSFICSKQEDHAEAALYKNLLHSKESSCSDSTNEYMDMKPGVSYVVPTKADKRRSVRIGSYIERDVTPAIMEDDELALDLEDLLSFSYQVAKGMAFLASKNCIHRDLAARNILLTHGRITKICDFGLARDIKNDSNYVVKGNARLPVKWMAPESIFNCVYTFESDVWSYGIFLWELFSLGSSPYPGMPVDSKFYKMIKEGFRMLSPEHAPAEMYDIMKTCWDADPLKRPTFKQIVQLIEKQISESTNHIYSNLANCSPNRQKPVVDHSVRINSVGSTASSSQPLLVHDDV
Procedure, shortened: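 TEL-fusion isogenic BaF3 lines were built in-house and grown in RPMI 1640 with 10% FBS and 1% penicillin/streptomycin at 37 °C under 5% CO2. Cells were spun down before use.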

[3] = target: T1, High affinity nerve growth factor receptor (Homo sapiens, UniProt P04629); test: Inhibition of human TRKA by Z-LYTE or ADP-Glo assay
Procedure, shortened: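 Purified kinase proteins tested biochemically in Z'LYTE or ADP-Glo format.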
Target sequence in this assay (P04629 whole entry): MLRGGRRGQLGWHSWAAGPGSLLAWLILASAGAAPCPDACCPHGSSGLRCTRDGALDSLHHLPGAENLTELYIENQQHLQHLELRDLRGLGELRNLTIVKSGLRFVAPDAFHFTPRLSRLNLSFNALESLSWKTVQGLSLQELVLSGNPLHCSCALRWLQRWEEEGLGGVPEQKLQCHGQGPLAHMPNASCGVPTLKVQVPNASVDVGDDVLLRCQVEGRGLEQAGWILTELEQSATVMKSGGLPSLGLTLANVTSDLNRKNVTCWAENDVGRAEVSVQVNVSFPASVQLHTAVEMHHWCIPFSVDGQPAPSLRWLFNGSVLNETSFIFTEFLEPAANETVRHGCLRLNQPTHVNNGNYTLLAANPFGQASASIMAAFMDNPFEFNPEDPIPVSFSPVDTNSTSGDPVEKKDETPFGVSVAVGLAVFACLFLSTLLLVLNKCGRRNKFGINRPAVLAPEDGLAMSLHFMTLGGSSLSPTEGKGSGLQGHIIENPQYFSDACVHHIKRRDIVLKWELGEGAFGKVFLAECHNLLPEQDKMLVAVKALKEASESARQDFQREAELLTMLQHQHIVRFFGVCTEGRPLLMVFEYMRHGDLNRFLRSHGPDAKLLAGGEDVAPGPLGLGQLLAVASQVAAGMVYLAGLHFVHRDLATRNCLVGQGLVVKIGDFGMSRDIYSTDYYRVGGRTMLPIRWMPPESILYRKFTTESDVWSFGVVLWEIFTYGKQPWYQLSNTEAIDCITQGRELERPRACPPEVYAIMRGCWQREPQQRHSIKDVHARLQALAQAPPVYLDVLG

[4] = target: T1, High affinity nerve growth factor receptor; test: Inhibition of TEL fused wild type TRKA (unknown origin) transfected in mouse BaF3 cells assessed as reduction in phosphorylation at Y490 residue after 2 hrs by Western blot analysis; format: cell-based
Procedure, shortened: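 Isogenic BaF3 lines, made in-house, grown in RPMI 1640 with 10% FBS and 1% penicillin/streptomycin at 37 °C under 5% CO2. Serially diluted compound added for 2 h. Cells collected and lysed, and lysates analysed by western blotting for phospho-TRK. EC50 derived from the blots.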
Target sequence in this assay (P04629 whole entry): as above

[5] = target: High affinity nerve growth factor receptor (Homo sapiens, UniProt P04629, G595R); test: Inhibition of LMNA fused TRKA G595R mutant (unknown origin) transfected in mouse BaF3 cells assessed as reduction in phosphorylation at Y490 residue after 2 hrs by Western blot analysis; format: cell-based
Sequence of High affinity nerve growth factor receptor (Homo sapiens, UniProt P04629, G595R) (P04629 33-796 G595R limits assumed): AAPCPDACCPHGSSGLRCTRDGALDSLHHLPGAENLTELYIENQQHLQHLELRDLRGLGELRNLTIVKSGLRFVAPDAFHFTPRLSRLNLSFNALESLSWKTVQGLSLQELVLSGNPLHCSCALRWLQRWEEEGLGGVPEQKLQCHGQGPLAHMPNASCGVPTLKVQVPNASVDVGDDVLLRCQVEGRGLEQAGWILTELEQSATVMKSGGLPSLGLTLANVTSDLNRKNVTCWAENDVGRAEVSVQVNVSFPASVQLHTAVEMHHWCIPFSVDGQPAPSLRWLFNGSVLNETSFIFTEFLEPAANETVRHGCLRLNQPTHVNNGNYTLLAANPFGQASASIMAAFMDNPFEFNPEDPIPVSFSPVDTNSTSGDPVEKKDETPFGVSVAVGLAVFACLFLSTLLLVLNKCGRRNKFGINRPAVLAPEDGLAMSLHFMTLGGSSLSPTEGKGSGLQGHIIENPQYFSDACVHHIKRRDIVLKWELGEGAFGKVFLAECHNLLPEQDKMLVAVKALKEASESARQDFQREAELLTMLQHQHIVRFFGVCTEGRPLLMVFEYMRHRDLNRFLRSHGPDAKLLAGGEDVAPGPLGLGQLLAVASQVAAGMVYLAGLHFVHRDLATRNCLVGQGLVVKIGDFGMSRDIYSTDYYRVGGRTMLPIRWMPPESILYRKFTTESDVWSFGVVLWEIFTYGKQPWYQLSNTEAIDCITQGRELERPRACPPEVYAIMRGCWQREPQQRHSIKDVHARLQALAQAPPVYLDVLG

[6] = Antiproliferative activity against human KM-12-LUC cells harboring […] fused TRKA assessed as growth inhibition after 72 hrs by CCK8 assay; format: functional; details: KM12-Luc
Procedure, shortened: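 KM-12-LUC cells seeded at 3 × 10⁴ cells/mL, incubated overnight at 37 °C, 5% CO₂, then medium replaced with fresh medium containing a range of compound concentrations for 72 h; viability read by CCK-8 absorbance at 450 nm, normalized to DMSO control, GI₅₀ from curve fitting.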

[7] = target: T1, High affinity nerve growth factor receptor; test: Inhibition of TRKA in human KM-12-LUC cells assessed as reduction in TRKA phosphorylation at Y490 residue at 0.01 uM after 2 hrs by Western blot analysis; format: cell-based; details: KM12-Luc
Procedure, shortened: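 KM-12-LUC cells cultured in RPMI 1640 with 10% FBS and 1% penicillin/streptomycin. Serially diluted compound applied for 2 h. Cells collected and lysed, and lysates analysed by western blotting for phospho-TRKA Y490, AKT T308/S473 and ERK1/2 T202/Y204.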
Target sequence in this assay (P04629 33-796 limits assumed): as the sequence (P04629 33-796 G595R limits assumed) above, with R563G counted along it

[8] = Tmax in Sprague-Dawley rat at 10 mg/kg, po; format: ADME, organism-based; details: in vivo
Procedure, shortened: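 Single-dose PK in mice, Sprague Dawley rats and beagle dogs, given i.v. (1 mg/kg) or p.o. (10 mg/kg mice and rats; 5 mg/kg dogs). AUC0-t, T1/2, Tmax and oral bioavailability (F) derived from plasma profiles.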

[9] = Cmax in Sprague-Dawley rat at 1 mg/kg, iv; format: ADME, organism-based; design: route intravenous, dose 1 mg/kg; details: in vivo
[10] = AUC (0 to t) in Beagle dog at 5 mg/kg, po; format: ADME, organism-based, Canis lupus familiaris; design: dose 5 mg/kg; details: in vivo
Procedure, shortened: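 Intravenous and oral arms were run in parallel in each species (mice, Sprague Dawley rats, beagle dogs). Exposure is reported as AUC0-t in ng/mL·h.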

[11] = Half life in Beagle dog at 1 mg/kg, iv; format: ADME, organism-based, Canis lupus familiaris; details: in vivo
[12] = Half life in Beagle dog at 5 mg/kg, po; format: ADME, organism-based, Canis lupus familiaris; details: in vivo
BaF3 = test: Antitumor activity against mouse BAF3 cells harboring TEL fused TRKC allografted in nude mouse assessed as tumor growth inhibition at 40 mg/kg, po administered once daily for 10 days relative to control; format: functional; details: 240 h, time 10 day, read-out: TGI
Procedure, shortened: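 Nu/nu mice given 1 million BaF3 cells (TEL-TRKA, TEL-TRKB, TEL-TRKC, LMNA-TRKA-F589L or LMNA-TRKA-G667S) in DMEM, 1:1 with matrigel, injected subcutaneously into the right flank; oral gavage began at 200–400 mm³, 5 mice per group, compound in 0.5% methylcellulose/0.4% Tween 80 in ddH₂O, 10 days; tumor volume [(W²×L)/2] and body weight recorded daily; TGI versus vehicle.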

[13] = Toxicity in mouse xenografted with mouse BAF3 cells harboring TEL fused TRKA assessed as effect on body weight at 40 to 80 mg/kg, po administered once daily for 10 days; format: organism-based; details: in vivo, 240 h, dose 40-80 mg/kg/day, time 10 day
Procedure, shortened: (§1)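 nu/nu mice were given subcutaneous right-flank implants in 1:1 DMEM/matrigel: 1 million BaF3 fusion cells or 5 million KM-12-LUC cells. Oral gavage started at 150–200 mm3 (xenograft) or 200–400 mm3 (allograft). Dosing used 40 or 80 mg/kg in HKI vehicle (0.5% methylcellulose/0.4% Tween 80 in ddH2O), with 5 mice per group. Body weight was recorded daily and behaviour observed.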

[14] = Toxicity in mouse xenografted with mouse BAF3 cells harboring TEL fused TRKB assessed as effect on animals behaviour at 40 to 80 mg/kg, po administered once daily for 10 days; format: organism-based; details: in vivo, 240 h, dose 40-80 mg/kg/day, time 10 day; procedure, shortened: as §1

GI50 [2]: 923 nM
IC50 [3]: 10.5 nM
EC50 [4]: 26 nM
EC50 [5]: 120 nM
inhibition [7]: Active
Tmax [8]: 4.7 h
Cmax [9]: 363 ng/mL
AUC(0-t) [10]: 464 ng·h/mL
t1/2 [11]: 1.8 min
t1/2 [12]: 11.8 h
Compound: Cc1nc(NC(=O)CN2CCN(C)CC2)sc1-c1ccc2c(/C=C/c3ccccn3)n[nH]c2c1
GI50 at 72 h [1]: 1400 nM
GI50 [6]: 2 nM
inhibition in vivo at 40 mg/kg/day (BaF3): 40.6%
Activity [13]: Non-Toxic
Activity [14]: Non-Toxic
